# KCNQ1 act = potentiators or activators of KCNQ1 channel, primary screen, cell-based, thallium flux, high-throughput. B-score at 10 µM. actives 0.35% (n = 310,000). CHO-K1 KCNQ1, thallium flux FluxOR fluorescence; active compounds read high;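 active means fluorescence ratio B-score, a plate-corrected score, at least three library SD, with initial intensity B-score within 5 SD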
# Target sequence (P51787 whole entry, looked up): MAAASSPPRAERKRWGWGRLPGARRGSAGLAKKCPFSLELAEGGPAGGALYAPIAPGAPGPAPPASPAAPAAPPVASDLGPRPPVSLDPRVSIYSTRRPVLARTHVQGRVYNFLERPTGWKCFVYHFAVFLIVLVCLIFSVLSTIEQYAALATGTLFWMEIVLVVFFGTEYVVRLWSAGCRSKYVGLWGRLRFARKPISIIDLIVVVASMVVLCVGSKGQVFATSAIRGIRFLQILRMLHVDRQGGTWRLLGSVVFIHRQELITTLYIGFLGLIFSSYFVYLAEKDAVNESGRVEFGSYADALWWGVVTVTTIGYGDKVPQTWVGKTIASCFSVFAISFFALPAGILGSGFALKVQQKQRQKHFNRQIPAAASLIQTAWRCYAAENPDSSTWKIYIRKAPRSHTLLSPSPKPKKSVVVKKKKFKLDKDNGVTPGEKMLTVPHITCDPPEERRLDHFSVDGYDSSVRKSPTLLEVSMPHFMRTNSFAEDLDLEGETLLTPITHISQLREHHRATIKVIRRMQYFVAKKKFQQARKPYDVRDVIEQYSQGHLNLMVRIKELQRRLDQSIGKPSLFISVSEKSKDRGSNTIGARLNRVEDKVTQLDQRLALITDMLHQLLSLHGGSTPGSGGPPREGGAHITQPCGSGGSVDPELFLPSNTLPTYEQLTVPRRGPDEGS
#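 Schedule – 37 °C overnight plating, 90-min dark dye load, 20-min compound pretreatment · System – stable KCNQ1 CHO-K1 line · Probe or stimulus – thallium- and potassium-containing depolarizing buffer · Measured by – kinetic FluxOR fluorescence, 10 s baseline plus 110 s post-stimulus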
# KCNQ1 inh = inhibitors of human KCNQ1 channel, primary screen, cell-based, thallium flux, high-throughput; Potassium voltage-gated channel subfamily KQT member 1 (Homo sapiens), P51787; CHO-K1 KCNQ1, FluxOR thallium flux fluorescence; active compounds read high; B-score at 10 µM; actives 1.3% (n = 310,000); AID 2642, 2010;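 active means compounds whose thallium flux B-score, printed positive for inhibition, exceeds three library SD while starting fluorescence stays within three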;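 further: channel opened by potassium depolarization with thallium stimulus after 20 min compound exposure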
# KCNK3 block = human KCNK3 channel inhibitors, primary screen, CHO cells, FluxOR thallium flux, B-score; FluxOR fluorescence; active compounds read low; actives 0.84% (n = 340,000); Potassium channel subfamily K member 3 (Homo sapiens), O14649; B-score at 10 µM;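 active means B-score under library mean minus 4 SD, starting fluorescence ratio at most library mean plus 5 SD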;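 further: more negative B-score means stronger inhibition of thallium flux through KCNK3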
# Kir21 inh = inhibitors of mouse Kir2.1 inward-rectifier potassium channel | Inward rectifier potassium channel 2 (Mus musculus), P35561 | actives 0.85% (n = 310,000) | B-score at 10 µM | HEK293-Kir2.1, FluxOR thallium flux fluorescence; active compounds read low;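 active means fluorescence ratio B-score at or below minus 3 SD of library scores, with starting-brightness B-score within 2 SD, cut at about -4.2 in these data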;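 further: channel flux triggered by added potassium and thallium sulfate stimulus; B-score of peak minus minimum fluorescence over baseline after thallium stimulus; more negative B-score means stronger Kir2.1 block with less thallium influx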
# hERG protect = hERG rescue from dofetilide block, primary screen, cell-based, CHO-hERG, FluxOR thallium flux, dofetilide IC70; dofetilide IC70 present; Voltage-gated inwardly rectifying potassium channel KCNH2 (Homo sapiens), Q12809; activation (rescue from dofetilide block), less the hit threshold, % at 10 µM; actives 0.51% (n = 310,000);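 active means activation above the mean of controls blocked by dofetilide plus 5 SD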;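 further: thallium influx through hERG after potassium depolarization seen as dye fluorescence rise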
# KCNK9 block = KCNK9 potassium channel inhibitors, primary screen, HEK293 cells, thallium flux; Potassium channel subfamily K member 9 (Homo sapiens), Q9NPC2; B-score at 10 µM; FluxOR thallium flux fluorescence; active compounds read low; actives 1.2% (n = 310,000); AID 488922, 2010;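 active means ratio B-score over 3 SD below the library mean, with starting fluorescence within 5 SD of its mean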;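 further: negative B-score means less thallium flux so channel inhibition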
# Hits are given with their value; n = inactive; x = no result shown. Compounds with a hit are over-represented: about 3.7% of the library has one in this group of screens.
SMILES,KCNQ1 act,KCNQ1 inh,KCNK3 block,Kir21 inh,hERG protect,KCNK9 block
O=C(Nc1ccccc1F)Nc1ccc([N+](=O)[O-])cc1Cl,n,8,n,n,n,n
CN(C(=S)Nc1ccc(SC(F)F)cc1)C(c1ccccc1)c1ccccc1,n,10,n,n,n,n
Cc1ccccc1Cn1nc(C)c(NC(=O)c2ccccc2)c1C,n,n,n,n,7.6,n
CC(C)(C)c1ccc(C(=O)NNC(=O)c2cccc(Br)c2)cc1,n,n,n,n,n,n
O=C(CCc1ccccc1)NC(=S)Nc1ccccc1Br,n,n,n,n,5.0,n
S=C(NCCC(c1ccccc1)c1ccccc1)Nc1ccc(Cl)cc1,n,9,n,n,n,n
NC(=O)/C(=C\c1cccnc1)NC(=O)c1ccccc1,n,n,n,n,n,n
CCC1(CC)C(=O)N(c2ccccc2)C(=N)N(c2ccccc2)C1=O,x,x,n,x,x,x
C/C=C(/C)C(=O)O[C@@H]1c2c(ccc3ccc(=O)oc23)O[C@@H]1C(C)(C)OC(=O)/C(C)=C\C,n,n,n,n,n,-7.1
C(=C\c1ccccc1)/CSc1nnc(-c2cnccn2)n1Cc1ccco1,n,n,n,-5.3,n,n
CCN(C(=O)COC(=O)c1cccc(NS(=O)(=O)c2ccc(F)c(F)c2)c1)C1CCS(=O)(=O)C1 (stereo unspecified),n,n,x,n,n,n
COc1cc(C2CC(=O)Oc3cc(C)c(Br)c(C)c32)cc(OC)c1OC (stereo unspecified),x,x,n,x,x,x
Nc1c(S(=O)(=O)c2ccccc2)csc1C(=O)O,n,n,n,n,n,n
N#C/C(=C\c1ccc([N+](=O)[O-])o1)c1nc2ccccc2[nH]1,n,6,x,n,n,n
O=S(=O)(Cc1ccccc1)NCC1CCCN(Cc2ccc(F)c(F)c2)C1 (stereo unspecified),n,n,n,n,n,n
COc1ccc(NC(=O)C(c2ccc(OC)cc2)N(Cc2ccco2)C(=O)CC2NC(=O)NC2=O)cc1 (stereo unspecified),n,n,n,n,n,n
COc1ccc(C(CC(=O)O)c2ccc3c(c2)OCO3)cc1 (stereo unspecified),n,n,n,n,n,n
COCCCNCCOc1ccccc1-c1ccccc1,n,n,n,n,n,n
Cc1cc(C)cc(NC(=S)N(Cc2ccc(Br)cc2)Cc2ccc(C(=O)O)cc2)c1,n,n,n,n,n,-7.4
CCOc1ccccc1NC(=O)CSc1nc2ccccc2nc1N1CCOCC1,n,n,n,n,n,n
CCOC(=O)COc1ccc2ccccc2c1/C=C/[N+](=O)[O-],n,n,n,n,n,n
CC(C)(c1ccccc1)c1ccc(OCC(O)CNC2CCN(Cc3ccccc3)CC2)cc1 (stereo unspecified),n,8,n,-4.9,n,-7.5
CCOC(=O)c1c(NC(=O)C(NCCN(C)C)c2ccccc2)sc2c1CCCC2 (stereo unspecified),n,n,n,-6.2,n,n
CC1=NNC(=O)C1CC(=O)N/N=C/C=C/c1ccccc1 (stereo unspecified),n,n,n,n,21,n
Cc1cc(C)c(S(=O)(=O)NCC(CCC(=O)O)C(F)(F)F)c(C)c1 (stereo unspecified),n,n,n,n,n,n
CC(CCc1ccccc1)NC(=O)c1ccc(NC(=O)c2cccc(Br)c2)cc1 (stereo unspecified),n,n,n,n,n,-7.43
Cn1c(=S)c2[nH]c(SCCN3CCCC3)nc2n(C)c1=O,n,n,n,n,n,-6.9
N#C/C(=C\c1cccnc1)C(=O)Nc1cccc(Cl)c1,n,n,n,n,8.5,n
CCCCCn1c(N2CCN(c3cccc(Cl)c3)CC2)nc2c1c(=O)[nH]c(=O)n2C,n,n,n,n,n,-7.3
